In the library only some 2.6% were active in any assay of this set; here they are far more common.
OXTR potentiator – potentiates the human oxytocin receptor response; P30559; CHO-OTR cells, Fluo-8 calcium fluorescence, potentiator mode; 0% = oxytocin EC15, 100% = EC100; activation, % at 3 µM; 320,000 compounds, 0.061% hits; AID 2445;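 active = activation above that plate's cutoff, the mean activation of tested compounds plus 3 SD, cut at about 6.6% in these data, passing the limit was not always enough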;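 also: 100% uses oxytocin at 75 nM as the full agonist control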
Target sequence (P30559 whole entry, looked up): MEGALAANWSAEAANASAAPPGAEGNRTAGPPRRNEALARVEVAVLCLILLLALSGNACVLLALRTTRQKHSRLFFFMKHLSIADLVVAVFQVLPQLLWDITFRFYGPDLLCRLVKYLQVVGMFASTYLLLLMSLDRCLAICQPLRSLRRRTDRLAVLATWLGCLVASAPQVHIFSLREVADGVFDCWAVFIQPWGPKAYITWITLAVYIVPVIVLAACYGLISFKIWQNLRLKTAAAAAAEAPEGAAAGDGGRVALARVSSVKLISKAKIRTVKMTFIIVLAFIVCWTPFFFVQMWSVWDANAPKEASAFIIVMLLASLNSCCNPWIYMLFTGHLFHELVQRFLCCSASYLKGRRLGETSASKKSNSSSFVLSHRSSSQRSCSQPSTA
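Assay system: CHO-OTR cells, human receptor / Also added: oxytocin at about EC15, sub-maximal agonist stimulus / Dosing: single dose, 3.0 µM nominal final compound concentration / Incubation: 6 min pre-incubation, 100 s read / Technique: Fluo-8 calcium dye fluorescence / Read-out: % activation vs EC15 and EC100 oxytocin / Benchmarks: EC15 oxytocin low, 75 nM oxytocin high / Replicates: singlicate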
OXTR ag – human OXTR agonism | activation, % at 3 µM | CHO-OTR cells, Fluo-8 calcium fluorescence; normalized: DMSO 0%, oxytocin 100% | AID 2435 | 320,000 compounds, 0.32% hits;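 active = activation above the mean of all tested compounds plus 3 SD, cutoff set per screening run, cut at about 20% in these data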;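 also: peak over basal fluorescence ratio from a 100 s FLIPR kinetic read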
OX1R antag-1 – human HCRTR1 antagonism | CHO/OX1R cells, Fluo-8 calcium fluorescence, orexin A | inhibition, % at 5 µM | 330,000 compounds, 0.43% hits;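 active = inhibition above its plate's threshold, mean inhibition of all tested compounds on the plate plus 3 SD, cut at about 37% in these data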;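 also: 0% = orexin A challenge wells and 100% = SB-334867-A antagonist wells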
Target sequence (O43613 whole entry, looked up): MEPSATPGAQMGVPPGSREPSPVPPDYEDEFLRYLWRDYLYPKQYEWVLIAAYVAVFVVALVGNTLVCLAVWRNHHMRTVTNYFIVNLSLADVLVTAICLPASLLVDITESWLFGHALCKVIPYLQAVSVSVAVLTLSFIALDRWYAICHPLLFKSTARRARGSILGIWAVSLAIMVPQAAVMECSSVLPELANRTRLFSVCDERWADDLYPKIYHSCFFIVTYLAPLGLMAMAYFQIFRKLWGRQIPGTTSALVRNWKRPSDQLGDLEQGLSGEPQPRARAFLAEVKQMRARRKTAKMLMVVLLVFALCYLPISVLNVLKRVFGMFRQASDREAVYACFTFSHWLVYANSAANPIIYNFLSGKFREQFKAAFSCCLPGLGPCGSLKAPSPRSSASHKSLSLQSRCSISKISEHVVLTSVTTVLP
CHO parental Ca – counter-screen: ATP calcium response change in parental CHO cells; parental CHO-K1, ATP-induced calcium, Fluo-8 fluorescence; inhibition, % at 5.6 µM; 330,000 compounds, 0.63% hits;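 active = inhibition above that plate's mean sample inhibition plus 3 SD, cut at about 26% in these data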;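 also: 0% = ATP-challenged DMSO wells and 100% = DMSO wells without ATP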
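material = parental CHO cells | also added = ATP as calcium-mobilizing challenge | dosing = single point at 5.6 µM | detection = intracellular calcium via Fluo-8 no-wash fluorescent dye | read-out = % inhibition | benchmarks = low control ATP plus DMSO, high control DMSO only | repeats = one well per compound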
V1aR counter – counter-screen for oxytocin receptor agonists: human V1a receptor agonists | P37288 | CHO-V1R cells, Fluo-8 calcium fluorescence, agonist mode; 0% DMSO, 100% 3 nM vasopressin | activation, % at 3 µM | 320,000 compounds, 0.25% hits | AID 2797;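 active = activation above the mean activation of all tested compounds plus 3 SD, per screening run, cut at about 20% in these data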;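 also: signal is peak over basal fluorescence ratio across a 100 second FLIPR read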
OX1R antag-2 – OX1R (human) antagonism; OX1R-expressing cells, FRET antagonist read-out; inhibition, % at 6.6 µM; 330,000 compounds, 1.8% hits; AID 485270; in the data active = inhibition mostly above about 38%, no sharp cut-off; inactive = mostly below about 40%;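 also: 0% = agonist challenge alone and 100% = reference antagonist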
OX1R HTRF confirm – confirmation of human orexin 1 receptor antagonists, HTRF format | 1,800 compounds, 49% hits | OX1R-expressing cells, HTRF antagonist assay | shares compounds with OX1R antag-2 | inhibition, % at 6.6 µM; in the data active = inhibition above about 55%;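 also: CHO cells expressing OX1R stimulated with orexin A at about EC80; 0% = agonist challenge alone and 100% = reference antagonist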
CHO-K1 HTRF cnt – signal in parental CHO-K1 cells, OX1R antagonist counter-screen | 1,800 compounds, 48% hits | inhibition, % at 6.6 µM | HTRF counterscreen | AID 493232 | shares compounds with OX1R antag-2; in the data active = inhibition above about 17%;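 also: 0% = agonist challenge with vehicle and 100% = vehicle alone without agonist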
An asterisk follows results filed as active; . = no result given.

SMILES | OXTR potentiator | OXTR ag | OX1R antag-1 | CHO parental Ca | V1aR counter | OX1R antag-2 | OX1R HTRF confirm | CHO-K1 HTRF cnt
Clc1cccc(Nc2nc(-c3ccncc3)cs2)c1 | -23.3 | -1.8 | 19.1 | 6.2 | -1.9 | 79.9* | 33.0 | 11.3
COc1cc(/C=C2\SC(=S)N(NS(=O)(=O)c3ccccc3)C2=O)cc(OC)c1OC | -3.9 | -1.1 | -28.0 | -27.7 | 0.2 | 36.1 | . | .
O=C(CN1C(=O)NC(Cc2c[nH]c3ccccc23)C1=O)Nc1ccc(Br)cc1F (stereo not given) | -4.8 | 2.1 | -17.2 | -14.6 | 2.1 | 9.5 | . | .
Cc1ccc(C)c(S(=O)(=O)N2CCN(C(=O)c3sccc3C)CC2)c1 | -7.5 | -1.1 | -16.7 | -11.1 | -0.3 | 5.5 | . | .
COc1ccc(/C(O)=C2/C(=O)C(=O)N(CCN3CCOCC3)C2c2ccccn2)cc1OC (stereo not given) | -9.4 | -1.3 | -9.7 | -9.8 | 0.6 | 134.7* | 29.0 | 28.5*
O=C1CCN2C=Nc3cccc4ccc1c2c34 | -13.8 | 38.2* | 21.6 | 27.1 | 29.1* | 91.9* | 41.6 | 18.8*
Cc1cccc(OCCn2nc(C(=O)O)c3ccccc3c2=O)c1 | -4.2 | 1.3 | -23.9 | -16.7 | 2.2 | 31.1 | . | .
O=C(COC(=O)c1ccc([N+](=O)[O-])s1)NCc1ccc(F)cc1 | -5.0 | -0.1 | -8.8 | -9.8 | 8.2 | 89.1* | 46.4 | 48.0*
C=CCNc1oc(-c2cccs2)nc1C#N | -0.5 | 0.1 | -15.2 | -9.2 | -0.9 | 13.8 | . | .
COc1ccccc1N(CC(O)CN1C(C)CCCC1C)S(=O)(=O)c1ccccc1 (stereo not given) | 6.2 | 0.9 | -18.0 | -4.7 | -0.4 | 25.5 | . | .
COc1ccc(Cl)cc1N(CC(=O)NCCSc1ccccn1)S(=O)(=O)c1ccccc1 | -8.7 | -0.1 | 9.8 | -13.3 | -0.3 | 79.4* | 79.8* | 7.9
Cc1cccc(OCc2nnc(SC(C)C(=O)Nc3ccc(N4CCOCC4)cc3)o2)c1 (stereo not given) | -4.3 | 0.4 | -24.0 | -13.6 | -0.4 | 15.6 | . | .
COc1ccccc1N1CCN(C(=O)CCc2nnc3ccc(N4CCC(C)CC4)nn23)CC1 | -15.4 | -2.5 | -29.5 | -19.7 | -1.8 | 13.6 | . | .
CCCNC(=O)Cn1c(=O)oc2ccccc21 | -6.8 | 0.2 | -6.9 | -2.8 | 0.8 | 10.4 | . | .
COc1ccc(NC(=O)CCC(=O)N/N=C/c2cccnc2)cc1 | -9.4 | -0.4 | -0.7 | 1.2 | 0.2 | 5.8 | . | .
CS(=O)(=O)N(Cc1ccccc1Cl)c1ccc(C(=O)N2CCCC2)cc1 | -1.3 | 2.0 | -19.4 | 5.7 | 2.3 | 4.0 | . | .
CCC(=O)N=c1ccn(C2=Nc3ccccc3NC2=C(C#N)C#N)cc1 | 2.6 | 0.2 | -11.8 | -4.0 | -0.3 | 101.5* | 48.9 | 36.3*
COc1ccc(-n2nc([N+](=O)[O-])c(=NCc3cccnc3)n2O)cc1 | -3.0 | -1.8 | -3.2 | -9.1 | 0.6 | 123.2* | 61.2* | 77.5*
CCCN1CCC(=NNc2ccc(S(N)(=O)=O)cc2[N+](=O)[O-])CC1 | -14.7 | 0.7 | 0.3 | -5.1 | -0.7 | 85.4* | 37.9 | 55.6*
O=C1NC(=Nc2ccc(O)cc2)S/C1=C/c1ccco1 | -1.1 | 0.1 | -15.2 | 3.3 | 0.6 | 33.4 | . | .
Cc1ccc(NC(=O)c2ccc(N3CCCC3=O)cc2)cc1S(=O)(=O)N1CCCCC1 | 1.2 | 1.3 | -34.8 | -11.3 | 1.3 | 0.5 | . | .
Cc1cc(C)n(C(=O)/C(C#N)=N\Nc2ccccc2[N+](=O)[O-])n1 | -17.7 | 0.3 | -15.7 | -5.5 | -0.3 | 23.7 | . | .
CCOC(=O)c1c(C)oc2c1c(C(c1cccnc1)N1CCCCC1)c(O)c1ccccc12 (stereo not given) | -14.6 | -0.3 | -8.7 | -27.2 | -0.5 | 95.0* | 17.1 | 6.3
O=C(O)CCCN1C(=O)c2ccc(C(=O)c3cccc([N+](=O)[O-])c3)cc2C1=O | -5.8 | 1.3 | -5.3 | -3.8 | 0.8 | 86.5* | 40.1 | 52.5*
CC(C)(C)c1ccc(Cn2c(=O)cnc3ccccc32)cc1 | -24.3 | -2.2 | -16.1 | 0.3 | -0.7 | 18.8 | . | .
SMILES | OXTR potentiator | OXTR ag | OX1R antag-1 | CHO parental Ca | V1aR counter | OX1R antag-2 | OX1R HTRF confirm | CHO-K1 HTRF cnt
Nn1cnc2cc3ccccc3cc2c1=O | -1.9 | 1.9 | -12.1 | -9.4 | 0.0 | 14.8 | . | .
Cc1ccc(NS(=O)(=O)c2c(C)[nH]c(C)c2C(=O)N2CCCC2)cc1Cl | -8.8 | 2.2 | -15.4 | -20.1 | 1.1 | 15.1 | . | .
COC(=O)c1cc(S(=O)(=O)N2CCCCC2)c[nH]1 | -1.7 | 0.6 | -7.0 | -3.1 | 0.4 | 1.0 | . | .
O=C(Nc1cccc(-c2nnc(-c3ccccc3)o2)c1)c1ccc(Br)o1 | -11.0 | 1.7 | 31.3 | -11.1 | 1.1 | 87.0* | 51.6 | 10.3
O=C(NCCc1ccccc1)[C@@H]1CC=C[C@@H]2CCN(Cc3ccccc3)C(=O)[C@@H]21 | -1.1 | 0.4 | 13.3 | -13.6 | -0.5 | 78.7* | 88.8* | 6.9
O=C(Nc1ccc2nc(-c3cccs3)[nH]c2c1)c1cccs1 | -7.9 | 6.2 | 10.0 | -4.3 | 4.8 | 93.0* | 24.5 | -0.1
Cc1nn(C)cc1/C=N/NC(=O)c1ccc2c(c1)OCO2 | -3.8 | 0.4 | -7.9 | 0.4 | 0.3 | 83.4* | 9.7 | 9.1
O=S(=O)(NCCc1ccc(F)cc1)c1ccc(F)cc1Br | . | . | -16.0 | -12.2 | . | 12.6 | . | .
O=C(NCCCn1ccnc1)c1cc([N+](=O)[O-])cc([N+](=O)[O-])c1 | -0.5 | 1.3 | -12.9 | -9.0 | -0.1 | 104.7* | 58.0* | 87.2*
O=C(NCCO)c1cccc2c1C(=O)c1ccccc1-2 | -4.9 | 0.0 | -17.3 | -12.2 | 0.0 | 120.5* | 57.6* | 52.6*
Cc1nnc(N/N=C/c2cc(C)n(-c3ccc(F)cc3)c2C)n1N | -3.3 | -0.6 | -8.2 | -9.8 | 0.6 | 91.6* | 17.0 | 11.6
O=C(CNC(=O)c1cccs1)NCC(=O)OCC(=O)c1ccc([N+](=O)[O-])cc1 | -1.4 | 0.7 | -2.6 | -4.8 | 1.7 | 103.1* | 35.7 | 43.5*
O=C(Nc1ccc(-c2n[nH]c(=S)o2)cc1)c1ccccc1Br | 5.1 | 0.2 | -5.3 | -0.9 | 0.4 | 7.1 | . | .
CC(=O)NC1=C(NC2CCS(=O)(=O)C2)C(=O)c2ccccc2C1=O (stereo not given) | 0.0 | -0.2 | -4.0 | -7.3 | 0.5 | 141.2* | 68.6* | 94.2*
CCn1c2ccccc2c2cc(NC(=O)COc3ccccc3OC)ccc21 | -15.3 | -2.1 | 27.0 | -16.4 | -1.3 | 101.3* | 78.7* | 21.5*
